From ChEMBL document CHEMBL3734675, “Synthesis, antimycobacterial and antibacterial activity of fluoroquinolone derivatives containing an 3-alkoxyimino-4-(cyclopropylanimo)methylpyrrolidine moiety” (2015)
In brackets after ≈: the same amount, converted by molar mass.

Legend:
Format in all cases: functional
[1] = test system: Enterococcus faecium; experiment: Antibacterial activity against Enterococcus faecium 14-5 after 18 to 24 hrs by two-fold serial dilution method
Summary of the method: (§1)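 Twofold serial dilution in agar media against Gram-positive and Gram-negative strains. Plates incubated at 35 °C for 18–24 h. MIC read as the lowest compound concentration giving complete inhibition of bacterial growth.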

[2] = test system: Klebsiella pneumoniae; experiment: Antibacterial activity against Klebsiella pneumoniae 14-1 after 18 to 24 hrs by two-fold serial dilution method; summary of the method: as §1
[3] = test system: Klebsiella pneumoniae; experiment: Antibacterial activity against extended-spectrum beta-lactamase producing Klebsiella pneumoniae 14-17 after 18 to 24 hrs by two-fold serial dilution method; summary of the method: as §1
[4] = test system: Enterococcus faecium; experiment: Antibacterial activity against Enterococcus faecium 14-6 after 18 to 24 hrs by two-fold serial dilution method; summary of the method: as §1
[5] = test system: Escherichia coli; experiment: Antibacterial activity against Escherichia coli 14-2 after 18 to 24 hrs by two-fold serial dilution method; summary of the method: as §1
[6] = test system: Pseudomonas aeruginosa; experiment: Antibacterial activity against Pseudomonas aeruginosa 14-15 after 18 to 24 hrs by two-fold serial dilution method; summary of the method: as §1
[7] = test system: Staphylococcus aureus; experiment: Antibacterial activity against methicillin-resistant Staphylococcus aureus 14-5 after 18 to 24 hrs by two-fold serial dilution method
Summary of the method: (§2)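 Agar media, standard twofold serial dilution. MIC is the lowest concentration giving complete inhibition of bacterial growth after incubation at 35 °C for 18–24 h. Ciprofloxacin and levofloxacin were run as comparators.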

[8] = test system: Pseudomonas aeruginosa; experiment: Antibacterial activity against Pseudomonas aeruginosa 14-14 after 18 to 24 hrs by two-fold serial dilution method; summary of the method: as §1
[9] = test system: Staphylococcus epidermidis; experiment: Antibacterial activity against methicillin-resistant Staphylococcus epidermidis 14-39 after 18 to 24 hrs by two-fold serial dilution method; summary of the method: as §2
[10] = test system: Staphylococcus epidermidis; experiment: Antibacterial activity against methicillin-resistant Staphylococcus epidermidis 14-22 after 18 to 24 hrs by two-fold serial dilution method; summary of the method: as §2
[11] = test system: Klebsiella pneumoniae; experiment: Antibacterial activity against Klebsiella pneumoniae 14-4 after 18 to 24 hrs by two-fold serial dilution method; summary of the method: as §1
[12] = test system: Staphylococcus epidermidis; experiment: Antibacterial activity against methicillin-resistant Staphylococcus epidermidis 14-21 after 18 to 24 hrs by two-fold serial dilution method; summary of the method: as §2
[13] = test system: Pseudomonas aeruginosa; experiment: Antibacterial activity against Pseudomonas aeruginosa ATCC 27853 after 18 to 24 hrs by two-fold serial dilution method; summary of the method: as §1
[14] = test system: Staphylococcus aureus; experiment: Antibacterial activity against methicillin-sensitive Staphylococcus aureus 14-3 after 18 to 24 hrs by two-fold serial dilution method; summary of the method: as §1
[15] = test system: Klebsiella pneumoniae; experiment: Antibacterial activity against extended-spectrum beta-lactamase producing Klebsiella pneumoniae 14-19 after 18 to 24 hrs by two-fold serial dilution method; summary of the method: as §1
[16] = test system: Klebsiella pneumoniae; experiment: Antibacterial activity against Klebsiella pneumoniae 14-2 after 18 to 24 hrs by two-fold serial dilution method; summary of the method: as §1
[17] = test system: Escherichia coli; experiment: Antibacterial activity against extended-spectrum beta-lactamase producing Escherichia coli 14-2 after 18 to 24 hrs by two-fold serial dilution method; summary of the method: as §1
[18] = test system: Enterococcus faecium; experiment: Antibacterial activity against Enterococcus faecium 14-2 after 18 to 24 hrs by two-fold serial dilution method; summary of the method: as §1
[19] = test system: Escherichia coli; experiment: Antibacterial activity against Escherichia coli 14-1 after 18 to 24 hrs by two-fold serial dilution method; summary of the method: as §1
[20] = test system: Klebsiella pneumoniae; experiment: Antibacterial activity against Klebsiella pneumoniae 14-3 after 18 to 24 hrs by two-fold serial dilution method; summary of the method: as §1
[21] = test system: Staphylococcus epidermidis; experiment: Antibacterial activity against methicillin-sensitive Staphylococcus epidermidis 14-2 after 18 to 24 hrs by two-fold serial dilution method; summary of the method: as §1
[22] = test system: Staphylococcus epidermidis; experiment: Antibacterial activity against methicillin-resistant Staphylococcus epidermidis 14-37 after 18 to 24 hrs by two-fold serial dilution method; summary of the method: as §2
[23] = test system: Pseudomonas aeruginosa; experiment: Antibacterial activity against Pseudomonas aeruginosa 14-9 after 18 to 24 hrs by two-fold serial dilution method; summary of the method: as §1
[24] = test system: Staphylococcus aureus; experiment: Antibacterial activity against methicillin-resistant Staphylococcus aureus 14-4 after 18 to 24 hrs by two-fold serial dilution method; summary of the method: as §2
[25] = test system: Pseudomonas aeruginosa; experiment: Antibacterial activity against Pseudomonas aeruginosa 14-16 after 18 to 24 hrs by two-fold serial dilution method; summary of the method: as §1
[26] = test system: Staphylococcus aureus; experiment: Antibacterial activity against Staphylococcus aureus CMCC 26003 after 18 to 24 hrs by two-fold serial dilution method; summary of the method: as §1
[27] = test system: Escherichia coli; experiment: Antibacterial activity against extended-spectrum beta-lactamase producing Escherichia coli 14-1 after 18 to 24 hrs by two-fold serial dilution method; summary of the method: as §1
[28] = test system: Staphylococcus aureus; experiment: Antibacterial activity against methicillin-sensitive Staphylococcus aureus 14-4 after 18 to 24 hrs by two-fold serial dilution method; summary of the method: as §1
[29] = test system: Enterococcus faecalis; experiment: Antibacterial activity against Enterococcus faecalis 14-2 after 18 to 24 hrs by two-fold serial dilution method; summary of the method: as §1
[30] = test system: Streptococcus pneumoniae; experiment: Antibacterial activity against methicillin-resistant Streptococcus pneumoniae ATCC 19615 after 18 to 24 hrs by two-fold serial dilution method; summary of the method: as §2
[31] = test system: Klebsiella pneumoniae; experiment: Antibacterial activity against extended-spectrum beta-lactamase producing Klebsiella pneumoniae 14-18 after 18 to 24 hrs by two-fold serial dilution method; summary of the method: as §1
[32] = test system: Escherichia coli; experiment: Antibacterial activity against Escherichia coli ATCC 25922 after 18 to 24 hrs by two-fold serial dilution method; summary of the method: as §1
[33] = test system: Staphylococcus aureus; experiment: Antibacterial activity against methicillin-sensitive Staphylococcus aureus 14-1 after 18 to 24 hrs by two-fold serial dilution method; summary of the method: as §1
[34] = test system: Enterococcus faecalis; experiment: Antibacterial activity against Enterococcus faecalis 14-1 after 18 to 24 hrs by two-fold serial dilution method; summary of the method: as §1

SMILES	MIC [1] [µg/mL]	MIC [2] [µg/mL]	MIC [3] [µg/mL]	MIC [4] [µg/mL]	MIC [5] [µg/mL]	MIC [6] [µg/mL]	MIC [7] [µg/mL]	MIC [8] [µg/mL]	MIC [9] [µg/mL]	MIC [10] [µg/mL]	MIC [11] [µg/mL]	MIC [12] [µg/mL]	MIC [13] [µg/mL]	MIC [14] [µg/mL]	MIC [15] [µg/mL]	MIC [16] [µg/mL]	MIC [17] [µg/mL]	MIC [18] [µg/mL]	MIC [19] [µg/mL]	MIC [20] [µg/mL]	other results
CO/N=C1/CN(c2nc3c(cc2F)c(=O)c(C(=O)O)cn3C2CC2)CC1(C)CNC1CC1 (stereo unspecified)	4 (≈ 9.02 µM)	64 (≈ 144 µM)	64 (≈ 144 µM)	2 (≈ 4.51 µM)	> 128	64 (≈ 144 µM)	4 (≈ 9.02 µM)	64 (≈ 144 µM)	2 (≈ 4.51 µM)	2 (≈ 4.51 µM)	> 128	4 (≈ 9.02 µM)	32 (≈ 72.2 µM)	0.25 (≈ 0.564 µM)	64 (≈ 144 µM)	128 (≈ 289 µM)	> 128	4 (≈ 9.02 µM)	> 128	> 128	MIC [21]: 16 µg/mL (≈ 36.1 µM); MIC [22]: 4 µg/mL (≈ 9.02 µM); MIC [23]: 16 µg/mL (≈ 36.1 µM); MIC [24]: 4 µg/mL (≈ 9.02 µM); MIC [25]: 64 µg/mL (≈ 144 µM); MIC [26]: < 0.008 µg/mL; MIC [27]: 32 µg/mL (≈ 72.2 µM); MIC [28]: 0.5 µg/mL (≈ 1.13 µM); MIC [29]: 0.5 µg/mL (≈ 1.13 µM); MIC [30]: 0.25 µg/mL (≈ 0.564 µM); MIC [31]: 64 µg/mL (≈ 144 µM); MIC [32]: 0.5 µg/mL (≈ 1.13 µM); MIC [33]: 0.5 µg/mL (≈ 1.13 µM); MIC [34]: 16 µg/mL (≈ 36.1 µM)
CO/N=C1/CN(c2c(F)cc3c(=O)c(C(=O)O)cn4c3c2OC[C@@H]4C)CC1CNC1CC1 (stereo partly specified)	64 (≈ 144 µM)	32 (≈ 72 µM)	4 (≈ 9 µM)	> 128	> 64	> 64	64 (≈ 144 µM)	> 64	> 64	> 64	> 64	> 64	64 (≈ 144 µM)	16 (≈ 36 µM)	8 (≈ 18 µM)	32 (≈ 72 µM)	> 64	> 64	> 64	> 64	MIC [21]: > 64 µg/mL; MIC [22]: 64 µg/mL (≈ 144 µM); MIC [23]: 64 µg/mL (≈ 144 µM); MIC [24]: > 64 µg/mL; MIC [25]: 64 µg/mL (≈ 144 µM); MIC [26]: 4 µg/mL (≈ 9 µM); MIC [27]: > 64 µg/mL; MIC [28]: 16 µg/mL (≈ 36 µM); MIC [29]: 16 µg/mL (≈ 36 µM); MIC [30]: 8 µg/mL (≈ 18 µM); MIC [31]: 4 µg/mL (≈ 9 µM); MIC [32]: 0.5 µg/mL (≈ 1.12 µM); MIC [33]: 64 µg/mL (≈ 144 µM); MIC [34]: > 64 µg/mL
CC1(CNC2CC2)CN(c2nc3c(cc2F)c(=O)c(C(=O)O)cn3[C@@H]2C[C@@H]2F)C/C1=N/OCc1ccccc1 (stereo partly specified)	32 (≈ 59.5 µM)	64 (≈ 119 µM)	64 (≈ 119 µM)	32 (≈ 59.5 µM)	> 64	64 (≈ 119 µM)	16 (≈ 29.8 µM)	64 (≈ 119 µM)	32 (≈ 59.5 µM)	16 (≈ 29.8 µM)	> 64	16 (≈ 29.8 µM)	64 (≈ 119 µM)	2 (≈ 3.72 µM)	> 64	64 (≈ 119 µM)	> 64	16 (≈ 29.8 µM)	> 64	64 (≈ 119 µM)	MIC [21]: 64 µg/mL (≈ 119 µM); MIC [22]: 16 µg/mL (≈ 29.8 µM); MIC [23]: 32 µg/mL (≈ 59.5 µM); MIC [24]: 16 µg/mL (≈ 29.8 µM); MIC [25]: 64 µg/mL (≈ 119 µM); MIC [26]: 0.125 µg/mL (≈ 0.233 µM); MIC [27]: 32 µg/mL (≈ 59.5 µM); MIC [28]: 8 µg/mL (≈ 14.9 µM); MIC [29]: 2 µg/mL (≈ 3.72 µM); MIC [30]: 1 µg/mL (≈ 1.86 µM); MIC [31]: 64 µg/mL (≈ 119 µM); MIC [32]: 4 µg/mL (≈ 7.44 µM); MIC [33]: 8 µg/mL (≈ 14.9 µM); MIC [34]: 64 µg/mL (≈ 119 µM)
CCO/N=C1/CN(c2nc3c(cc2F)c(=O)c(C(=O)O)cn3C2CC2)CC1CNC1CC1 (stereo unspecified)	16 (≈ 36.1 µM)	32 (≈ 72.2 µM)	8 (≈ 18 µM)	8 (≈ 18 µM)	128 (≈ 289 µM)	32 (≈ 72.2 µM)	8 (≈ 18 µM)	32 (≈ 72.2 µM)	16 (≈ 36.1 µM)	16 (≈ 36.1 µM)	128 (≈ 289 µM)	16 (≈ 36.1 µM)	8 (≈ 18 µM)	8 (≈ 18 µM)	8 (≈ 18 µM)	32 (≈ 72.2 µM)	128 (≈ 289 µM)	32 (≈ 72.2 µM)	128 (≈ 289 µM)	128 (≈ 289 µM)	MIC [21]: 128 µg/mL (≈ 289 µM); MIC [22]: 32 µg/mL (≈ 72.2 µM); MIC [23]: 8 µg/mL (≈ 18 µM); MIC [24]: 128 µg/mL (≈ 289 µM); MIC [25]: 16 µg/mL (≈ 36.1 µM); MIC [26]: < 0.008 µg/mL; MIC [27]: 8 µg/mL (≈ 18 µM); MIC [28]: 8 µg/mL (≈ 18 µM); MIC [29]: 0.125 µg/mL (≈ 0.282 µM); MIC [30]: 2 µg/mL (≈ 4.51 µM); MIC [31]: 8 µg/mL (≈ 18 µM); MIC [32]: 2 µg/mL (≈ 4.51 µM); MIC [33]: 8 µg/mL (≈ 18 µM); MIC [34]: 64 µg/mL (≈ 144 µM)
